Hits are enriched below; roughly 1.7% of the tested compounds scored in any of these assays.
IDE inh: inhibits human insulin-degrading enzyme in HEK cells | P14735 | FAbetaB cleavage, fluorescence polarization | inhibition, % at 5.59 µM | 0.41% of 320,000 active | AID 434962;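 active = percent inhibition above the average of all tested compounds plus 3 SD, set per screening campaign, cut at about 16% in these data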;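 note: IDE supplied by intact live HEK cells; FP after avidin binding of uncleaved biotin substrate so inhibition keeps polarization high; 0% = DMSO wells and 100% = 60 µM reference IDE inhibitor Ii1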
IDE act: activators of human insulin-degrading enzyme in cells; P14735; HEK cells, FAbeta-B cleavage, fluorescence polarization; 0% vehicle, 100% cell-free pure enzyme wells; activation, % at 5.96 µM; 0.073% of 340,000 active; AID 493087;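 active = activation above the mean of all tested compounds plus 3 SD, set per screening campaign, cut at about 17% in these data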
CSN deneddyl inh: CSN deneddylation inhibition; Q92905; Purified CSN, SCF-Nedd8-OG deneddylation, fluorescence polarization; inhibition, % at 12.5 µM; 0.38% of 360,000 active;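 active = pattern-corrected inhibition above about 35%, with an unprinted fluorescence ratio check between 0.5 and 1.5, limit read from the data, passing the limit was not always enough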;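 note: 0% = enzyme with substrate and 100% = substrate without enzyme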
Target sequence (Q92905 whole entry, looked up, one chain of several): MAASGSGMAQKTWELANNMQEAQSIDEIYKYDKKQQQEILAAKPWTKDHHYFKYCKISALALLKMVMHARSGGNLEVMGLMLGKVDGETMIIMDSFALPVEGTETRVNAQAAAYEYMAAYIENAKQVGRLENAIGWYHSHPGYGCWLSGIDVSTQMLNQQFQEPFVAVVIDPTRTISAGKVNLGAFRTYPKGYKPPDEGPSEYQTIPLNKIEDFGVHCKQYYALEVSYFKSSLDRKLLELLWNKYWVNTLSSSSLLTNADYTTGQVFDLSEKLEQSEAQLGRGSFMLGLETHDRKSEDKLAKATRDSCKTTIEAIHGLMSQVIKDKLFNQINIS
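Assay system: purified human Csn5 enzyme expressed in HEK293T cells; Input: 0.24 nM Csn5 enzyme, final concentration; Reagent: 10 nM SCFSkp2-Nedd8OG; Compound dosing: 12.5 µM single point; Times: reaction 90 min, room temperature; Technique: fluorescence polarization readout.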
Tb MetRS inh: Trypanosoma brucei MetRS inhibition; purified T. brucei MetRS, ATP depletion, Kinase-Glo luminescence; AID 624268; 0.4% of 360,000 active; inhibition, % at 11.9 µM;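 active = inhibition above a per-plate cutoff of the control wells' mean inhibition plus 3 SD, cut at about 5.5% in these data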;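 note: 0% = DMSO wells median and 100% = median of wells with control inhibitor compound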
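Test system – parasite MetRS enzyme · Reagent – substrates ATP, L-methionine and bulk Escherichia coli tRNA · Doses – 11.9 µM compound single dose, 0.9% DMSO · Times – 15 min enzyme-compound preincubation, 2 h reaction, 10 min detection, 25 °C · Signal – Kinase-Glo luminescence, ATP depletion format · Controls – DMSO-only wells as low control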
HNF4A DNA FP: change in binding of human HNF4 alpha to DNA; activity change, % at 10 µM; 0.3% of 360,000 active; HNF4a-FITC DNA binding, fluorescence polarization, 1 h; P41235; in the data active = activity change above about 30%, passing the limit was not always enough
TPT1 inhibitor: inhibitors of Candida albicans tRNA 2'-phosphotransferase TPT1 | AID 1962 | 0.81% of 300,000 active | recombinant caTPT1, FP RNA substrate dephosphorylation | inhibition, % at 5 µM;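 active = inhibition above the mean of all tested compounds plus 3 SD, set per screening campaign, cut at about 24% in these data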;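 note: plate controls were DMSO alone for no effect and ferristatin control at 100 nM for full effect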
caTPT1 confirm: confirmation of Candida albicans TPT1 inhibitors; 74% of 2,400 active; inhibition, % at 5 µM; shares compounds with TPT1 inhibitor; AID 2149; recombinant caTPT1, fluorescence polarization, RNase T1 coupled;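 active = inhibition above the primary screen limit, the mean inhibition of all tested compounds plus 3 SD, cut at about 25% in these data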
RNase T1 inh: counter-screen for TPT1 inhibitors: inhibitors of Aspergillus oryzae RNase T1. 83% of 2,400 active. inhibition, % at 5 µM. shares compounds with TPT1 inhibitor. AID 2153. RNase T1 cleavage, fluorescence polarization, 1536-well;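 active = inhibition above the solvent-only control well mean plus 3 SD, limit set per screening run, cut at about 23% in these data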;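 note: plate controls were DMSO wells with enzyme for no effect and wells without RNase T1 for full effect; inhibitors block cleavage so intact labeled substrate keeps polarization high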
Target sequence (P00651 whole entry, looked up): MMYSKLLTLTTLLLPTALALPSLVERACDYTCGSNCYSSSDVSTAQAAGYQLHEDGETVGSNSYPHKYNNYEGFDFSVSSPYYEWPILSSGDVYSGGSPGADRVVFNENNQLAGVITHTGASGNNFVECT
The depositor's hits bear a star; nt = no result shown.

SMILES | IDE inh | IDE act | CSN deneddyl inh | Tb MetRS inh | HNF4A DNA FP | TPT1 inhibitor | caTPT1 confirm | RNase T1 inh
COc1ccc(C2SCC(=O)Nc3c2c(C)nn3C2CCOC(C)(C)C2)cc1OC (centres undefined) | 1 | 1 | -1 | -1 | 1 | 27* | 18 | 25*
O=c1[nH]c(=O)n(Cc2ccco2)c(O)c1/C=N/N1CCCCCC1 | -4 | 5 | 6 | 0 | 0 | 0 | nt | nt
CN(C)/C=C1/C(=O)NC(=O)N(CCNc2ncc(C(F)(F)F)cc2Cl)C1=O | 2 | -1 | 9 | 0 | 17 | 29* | 24 | 34*
COc1ccc2[nH]c3c(c2c1)CCN=C3C | 2 | -2 | 6 | 0 | 14 | 33* | 13 | 18
CCn1c(O)c(C=Nc2ccc(S(N)(=O)=O)cc2)c(=O)[nH]c1=S | 1 | -6 | 11 | 0 | 5 | 7 | nt | nt
COC(=O)C1=C(c2cccc(OC)c2OC)C[C@@H]2CC[C@H]1N2C(=O)NC(C)C | 5 | 1 | 0 | 0 | 0 | -1 | nt | nt
CCCC12CN3CC(CCC)(CN(C1)C3c1ccccn1)C2=O (centres undefined) | 2 | -4 | -5 | -1 | 1 | 1 | nt | nt
CCc1cc(=O)[nH]c(SCCCF)n1 | -2 | 1 | -16 | 0 | 1 | -2 | nt | nt
O=C1NCCN2CCCC12 (centres undefined) | 2 | -4 | 0 | 0 | 4 | -7 | nt | nt
C=CCN1C(=O)/C(=C\c2ccc(N3CCOCC3)o2)C(=O)NC1=S | 12 | -16 | 112 | 1 | 56* | 108* | 120* | 124*
Cc1ccnc(NS(=O)(=O)c2ccc(N=Cc3c(O)n(C)c(=O)n(C)c3=O)cc2)n1 | 4 | -10 | -6 | 0 | 4 | 85* | 62* | 77*
CCOc1ccc(N2C(=O)/C(=C/c3ccc(C)o3)C(=O)NC2=S)cc1 | 1 | -2 | 27 | 0 | 21 | 32* | 47* | 57*
COc1ccc(-n2nc(C(=O)NCC(=O)N3CCC4(CC3)OCCO4)c3ccccc3c2=O)cc1OC | 5 | 4 | 0 | -1 | -3 | 0 | nt | nt
C/C(=C\c1ccc(N(C)C)cc1)[N+](=O)[O-] | 3 | -10 | -5 | 0 | 1 | 11 | nt | nt
CSc1ccc(CNC(C)C(O)c2ccccc2)cc1 (centres undefined) | 1 | -3 | 13 | 2 | -3 | 0 | nt | nt
CCCCN1C(=O)NC(=O)/C(=C/c2cnc(SC)nc2)C1=O | 4 | 4 | 0 | -1 | -1 | 8 | nt | nt
CCn1c(O)c(C=Nc2ccc(S(N)(=O)=O)cc2)c(=O)n(CC)c1=S | 5 | -4 | -5 | 0 | 6 | 20 | nt | nt
CN(C)c1ccc(/C=C/[N+](=O)[O-])cc1 | 9 | -18 | -1 | 0 | 1 | 51* | 73* | 90*
O=C1NC(=O)C(C2CCOC2=O)N1 (centres undefined) | nt | nt | -1 | 0 | 3 | nt | nt | nt
COC(C)(C)CCCC(C)C/C=C/C(C)=C/C(=O)OC(C)C (centres undefined) | -2 | 4 | 4 | 0 | -1 | nt | nt | nt
COc1cc(/C=C2\C(=O)NC(=O)N(c3ccccc3)C2=O)cc(OC)c1O | 3 | 3 | 3 | -1 | -1 | 51* | 4 | 11
CCN(CCO)c1ccc(N=Cc2c(O)n(C)c(=S)[nH]c2=O)cc1 | 12 | nt | 25 | 3 | 2 | 57* | 86* | 94*
COc1ccc2[nH]cc(CCN)c2c1 | -1 | 7 | 2 | 0 | 4 | 5 | nt | nt
CSc1ncc(/C=C2/C(=O)NC(=O)N(C3CCCCC3)C2=O)cn1 | 0 | 4 | 6 | 0 | 3 | 32* | 32* | 43*
CC1([N+](=O)[O-])COP(=O)(Nc2ccc(Cl)cc2)OC1 (centres undefined) | nt | 7 | -1 | 0 | -1 | nt | nt | nt
SMILES | IDE inh | IDE act | CSN deneddyl inh | Tb MetRS inh | HNF4A DNA FP | TPT1 inhibitor | caTPT1 confirm | RNase T1 inh
CN1C(=O)/C(=C\c2ccc(N3CCCCC3)o2)C(=O)NC1=S | 9 | -14 | 172 | -1 | 182 | 113* | 142* | 136*
COc1ccc2c3c1O[C@H]1C(=O)CC[C@H]4[C@@H](C2)N(C)CC[C@]314 | 6 | 2 | -3 | 1 | 0 | nt | nt | nt
Cc1ccc(-n2c(O)c(C=Nc3ccc(Br)cn3)c(=O)[nH]c2=O)cc1 | 5 | -2 | 0 | 0 | 0 | 10 | nt | nt
CCc1ccc(N2C(=O)NC(=O)/C(=C/c3ccsc3)C2=O)cc1 | 7 | nt | nt | nt | nt | 28* | 17 | 24*
Cc1cc(/C=C2\C(=O)NC(=O)N(Cc3ccccc3Cl)C2=O)c(C)n1-c1ccc(C(=O)O)cc1 | 3 | -4 | 20 | -1 | -17 | 60* | 17 | 24*
BrCC(Br)C1CCC(Br)C(Br)C1 (centres undefined) | 4 | 3 | 0 | -1 | 5 | nt | nt | nt
C=CCN1C(=O)NC(=O)/C(=C/C=C/c2ccccc2)C1=O | nt | -9 | 3 | 0 | 20 | nt | nt | nt
Cc1cc(/C=C2\C(=O)NC(=O)N(Cc3ccco3)C2=O)c(C)n1-c1ccc(C(=O)O)cc1 | 0 | 2 | 11 | 0 | -11 | 25* | 8 | 10
O=c1[nH]c(=O)n(CCc2ccc(F)cc2)c(O)c1C=NCCCn1ccnc1 | 3 | 6 | 11 | -1 | 11 | 39* | 33* | 44*
CN1C(=O)C(=Cc2ccc(Sc3ccccc3)o2)C(=O)N(C)C1=S | 4 | -12 | 18 | -1 | 0 | 37* | 24 | 37*
COC(=O)C1(F)C(=O)NC(=O)NC1O (centres undefined) | nt | nt | -4 | -1 | 0 | nt | nt | nt
O=C1Nc2cc(C(=O)N3CCC4(CC3)OCCO4)ccc2NC1CSCc1cccc(F)c1 (centres undefined) | 4 | nt | nt | nt | nt | 61* | 96* | 101*
CCOc1ccc(N2C(=O)NC(=O)/C(=C\c3ccc(N4CCCCC4)o3)C2=O)cc1 | 10 | -21 | 138 | 0 | 181 | 138* | 149* | 146*
COc1ccc(CN2C(=O)CC(=O)NC2=O)cc1 | 11 | 1 | 0 | 0 | 10 | 24* | 18 | 24*
CCCOP(=O)(OCCC)C(NC(=O)c1ccccc1)=C(Cl)Cl | 9 | 5 | -18 | 0 | -1 | -5 | nt | nt

Screens deposited in PubChem by several laboratories.
